Measured values published in ChEMBL document CHEMBL3407444, “Novel 2,4-disubstituted pyrimidines as potent, selective, and cell-permeable inhibitors of neuronal nitric oxide synthase” (J Med Chem, 2015).

Tests used:
Nitric oxide synthase 1 [1] = target: Nitric oxide synthase 1 (Rattus norvegicus, UniProt P29476); assay: Binding affinity to recombinant rat neuronal NOS overexpressed in Escherichia coli assessed as production of nitric oxide from L-arginine measured for 5 mins by oxyhemoglobin NO capture assay
Chain of Nitric oxide synthase 1 (Rattus norvegicus, UniProt P29476) (P29476 whole entry): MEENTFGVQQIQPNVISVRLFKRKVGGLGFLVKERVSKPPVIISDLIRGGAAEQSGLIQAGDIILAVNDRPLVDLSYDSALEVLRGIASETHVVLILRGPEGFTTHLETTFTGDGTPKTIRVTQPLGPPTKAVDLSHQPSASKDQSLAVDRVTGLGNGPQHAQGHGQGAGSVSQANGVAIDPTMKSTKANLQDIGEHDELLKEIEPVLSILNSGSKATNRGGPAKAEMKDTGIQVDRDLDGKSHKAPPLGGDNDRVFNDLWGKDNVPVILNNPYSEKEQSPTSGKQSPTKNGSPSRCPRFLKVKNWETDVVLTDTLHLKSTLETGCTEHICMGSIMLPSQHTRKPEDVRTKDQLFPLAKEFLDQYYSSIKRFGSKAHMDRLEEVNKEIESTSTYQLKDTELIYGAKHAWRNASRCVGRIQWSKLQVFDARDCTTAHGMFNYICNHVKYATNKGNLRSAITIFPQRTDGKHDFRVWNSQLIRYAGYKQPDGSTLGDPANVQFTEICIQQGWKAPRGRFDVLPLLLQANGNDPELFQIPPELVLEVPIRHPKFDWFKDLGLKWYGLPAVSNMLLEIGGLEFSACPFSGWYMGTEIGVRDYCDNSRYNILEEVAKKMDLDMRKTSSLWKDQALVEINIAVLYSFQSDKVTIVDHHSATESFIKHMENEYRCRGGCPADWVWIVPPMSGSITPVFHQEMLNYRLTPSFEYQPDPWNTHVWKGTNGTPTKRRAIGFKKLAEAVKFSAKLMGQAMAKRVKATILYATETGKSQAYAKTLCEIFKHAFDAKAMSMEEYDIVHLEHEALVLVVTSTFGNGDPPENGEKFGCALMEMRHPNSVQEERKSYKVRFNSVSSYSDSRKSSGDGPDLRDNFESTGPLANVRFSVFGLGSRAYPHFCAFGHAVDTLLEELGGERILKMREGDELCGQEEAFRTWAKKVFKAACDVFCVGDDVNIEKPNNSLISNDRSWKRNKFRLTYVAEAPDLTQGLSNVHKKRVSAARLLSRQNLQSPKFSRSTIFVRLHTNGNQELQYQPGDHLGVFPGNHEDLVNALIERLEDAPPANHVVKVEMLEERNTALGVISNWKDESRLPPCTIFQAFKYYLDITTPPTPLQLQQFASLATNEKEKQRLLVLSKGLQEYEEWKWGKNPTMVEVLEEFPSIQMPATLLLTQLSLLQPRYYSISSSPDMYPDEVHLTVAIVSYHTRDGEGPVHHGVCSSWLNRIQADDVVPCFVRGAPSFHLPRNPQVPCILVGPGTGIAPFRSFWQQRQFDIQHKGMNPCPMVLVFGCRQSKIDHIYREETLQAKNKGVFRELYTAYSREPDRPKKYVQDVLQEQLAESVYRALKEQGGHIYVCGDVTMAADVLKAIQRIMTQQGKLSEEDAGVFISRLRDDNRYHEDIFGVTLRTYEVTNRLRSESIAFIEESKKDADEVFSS

[2] = Inhibition of calmodulin-dependent bovine neuronal NOS using [3H]-arginine as substrate assessed as citrulline formation after 30 mins; design: species or system Bos taurus
[3] = target: T1, Nitric oxide synthase, inducible (Mus musculus, UniProt P29477); assay: Binding affinity to recombinant mouse macrophage inducible NOS overexpressed in Escherichia coli assessed as production of nitric oxide from L-arginine measured for 5 mins by oxyhemoglobin NO capture assay
T1 sequence (P29477 whole entry): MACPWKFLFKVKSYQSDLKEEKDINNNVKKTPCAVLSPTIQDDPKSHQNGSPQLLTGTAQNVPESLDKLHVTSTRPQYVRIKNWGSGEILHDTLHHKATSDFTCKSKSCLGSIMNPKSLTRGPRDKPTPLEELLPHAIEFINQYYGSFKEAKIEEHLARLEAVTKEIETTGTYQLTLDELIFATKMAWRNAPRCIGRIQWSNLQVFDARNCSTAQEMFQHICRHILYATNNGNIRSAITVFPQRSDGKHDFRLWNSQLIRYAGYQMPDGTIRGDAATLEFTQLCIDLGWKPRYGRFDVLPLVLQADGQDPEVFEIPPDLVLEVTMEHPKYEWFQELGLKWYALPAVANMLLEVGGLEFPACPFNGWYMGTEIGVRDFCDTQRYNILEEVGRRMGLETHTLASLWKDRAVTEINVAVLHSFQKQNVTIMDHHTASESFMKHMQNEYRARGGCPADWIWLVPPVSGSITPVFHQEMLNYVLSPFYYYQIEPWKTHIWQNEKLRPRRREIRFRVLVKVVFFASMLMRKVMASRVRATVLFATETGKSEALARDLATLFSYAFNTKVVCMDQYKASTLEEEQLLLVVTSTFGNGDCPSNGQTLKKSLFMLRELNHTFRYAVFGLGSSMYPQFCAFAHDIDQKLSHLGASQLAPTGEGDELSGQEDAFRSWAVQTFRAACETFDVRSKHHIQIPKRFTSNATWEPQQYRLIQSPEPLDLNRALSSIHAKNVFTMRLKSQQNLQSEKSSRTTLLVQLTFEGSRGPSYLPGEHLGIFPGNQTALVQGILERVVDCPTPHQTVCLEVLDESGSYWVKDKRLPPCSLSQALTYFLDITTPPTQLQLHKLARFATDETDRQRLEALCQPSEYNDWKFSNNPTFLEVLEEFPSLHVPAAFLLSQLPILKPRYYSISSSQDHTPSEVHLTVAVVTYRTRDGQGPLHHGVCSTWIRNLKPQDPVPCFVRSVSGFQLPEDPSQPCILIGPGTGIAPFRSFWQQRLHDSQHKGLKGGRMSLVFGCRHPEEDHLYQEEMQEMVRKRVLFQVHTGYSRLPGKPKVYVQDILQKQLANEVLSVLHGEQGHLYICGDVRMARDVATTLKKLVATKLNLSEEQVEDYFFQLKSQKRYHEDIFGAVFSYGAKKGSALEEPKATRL

Nitric oxide synthase 1 [4] = target: Nitric oxide synthase 1 (Homo sapiens, UniProt P29475); assay: Binding affinity to recombinant human neuronal NOS overexpressed in Escherichia coli assessed as production of nitric oxide from L-arginine measured for 5 mins by oxyhemoglobin NO capture assay
Chain of Nitric oxide synthase 1 (Homo sapiens, UniProt P29475) (P29475 whole entry): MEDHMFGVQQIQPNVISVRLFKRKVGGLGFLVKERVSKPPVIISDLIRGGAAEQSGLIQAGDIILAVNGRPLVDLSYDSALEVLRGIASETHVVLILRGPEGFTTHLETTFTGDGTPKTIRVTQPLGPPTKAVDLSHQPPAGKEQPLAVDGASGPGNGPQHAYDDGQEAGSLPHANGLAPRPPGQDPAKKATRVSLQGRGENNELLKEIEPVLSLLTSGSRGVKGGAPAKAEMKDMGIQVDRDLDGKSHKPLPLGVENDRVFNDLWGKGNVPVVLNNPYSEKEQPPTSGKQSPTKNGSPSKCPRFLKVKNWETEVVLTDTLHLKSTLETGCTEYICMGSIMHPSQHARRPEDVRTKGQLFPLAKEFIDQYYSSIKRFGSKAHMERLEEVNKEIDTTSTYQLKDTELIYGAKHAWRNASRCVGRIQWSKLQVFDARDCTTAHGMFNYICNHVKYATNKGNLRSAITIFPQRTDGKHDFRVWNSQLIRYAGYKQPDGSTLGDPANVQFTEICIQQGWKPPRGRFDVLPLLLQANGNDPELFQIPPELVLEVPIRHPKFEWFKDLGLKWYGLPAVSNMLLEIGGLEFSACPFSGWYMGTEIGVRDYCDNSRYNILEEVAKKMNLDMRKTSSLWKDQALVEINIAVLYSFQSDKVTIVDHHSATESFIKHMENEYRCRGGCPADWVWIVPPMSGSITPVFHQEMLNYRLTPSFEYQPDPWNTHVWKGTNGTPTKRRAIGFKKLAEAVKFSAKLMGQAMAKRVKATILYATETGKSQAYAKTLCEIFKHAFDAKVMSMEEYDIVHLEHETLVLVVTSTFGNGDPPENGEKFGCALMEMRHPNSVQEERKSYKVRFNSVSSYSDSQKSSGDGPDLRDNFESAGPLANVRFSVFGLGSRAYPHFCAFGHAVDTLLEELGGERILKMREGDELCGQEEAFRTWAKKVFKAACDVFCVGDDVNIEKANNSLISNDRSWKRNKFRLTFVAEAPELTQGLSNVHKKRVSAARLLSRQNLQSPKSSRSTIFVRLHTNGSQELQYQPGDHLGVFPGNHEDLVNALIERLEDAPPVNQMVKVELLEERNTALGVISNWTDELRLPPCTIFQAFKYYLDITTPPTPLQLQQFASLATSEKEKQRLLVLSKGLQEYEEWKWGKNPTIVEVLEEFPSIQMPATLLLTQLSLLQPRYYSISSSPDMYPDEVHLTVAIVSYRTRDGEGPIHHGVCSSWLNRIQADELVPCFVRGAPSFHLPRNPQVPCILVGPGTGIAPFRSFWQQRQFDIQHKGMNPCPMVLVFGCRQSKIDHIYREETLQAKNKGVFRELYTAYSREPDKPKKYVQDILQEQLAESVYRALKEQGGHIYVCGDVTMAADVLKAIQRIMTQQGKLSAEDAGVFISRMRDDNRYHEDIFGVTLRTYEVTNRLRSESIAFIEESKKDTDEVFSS

Nitric oxide synthase 3 = target: T2, Nitric oxide synthase 3 (Bos taurus, UniProt P29473); assay: Binding affinity to recombinant bovine endothelial NOS overexpressed in Escherichia coli assessed as production of nitric oxide from L-arginine measured for 5 mins by oxyhemoglobin NO capture assay
T2 sequence (P29473 whole entry): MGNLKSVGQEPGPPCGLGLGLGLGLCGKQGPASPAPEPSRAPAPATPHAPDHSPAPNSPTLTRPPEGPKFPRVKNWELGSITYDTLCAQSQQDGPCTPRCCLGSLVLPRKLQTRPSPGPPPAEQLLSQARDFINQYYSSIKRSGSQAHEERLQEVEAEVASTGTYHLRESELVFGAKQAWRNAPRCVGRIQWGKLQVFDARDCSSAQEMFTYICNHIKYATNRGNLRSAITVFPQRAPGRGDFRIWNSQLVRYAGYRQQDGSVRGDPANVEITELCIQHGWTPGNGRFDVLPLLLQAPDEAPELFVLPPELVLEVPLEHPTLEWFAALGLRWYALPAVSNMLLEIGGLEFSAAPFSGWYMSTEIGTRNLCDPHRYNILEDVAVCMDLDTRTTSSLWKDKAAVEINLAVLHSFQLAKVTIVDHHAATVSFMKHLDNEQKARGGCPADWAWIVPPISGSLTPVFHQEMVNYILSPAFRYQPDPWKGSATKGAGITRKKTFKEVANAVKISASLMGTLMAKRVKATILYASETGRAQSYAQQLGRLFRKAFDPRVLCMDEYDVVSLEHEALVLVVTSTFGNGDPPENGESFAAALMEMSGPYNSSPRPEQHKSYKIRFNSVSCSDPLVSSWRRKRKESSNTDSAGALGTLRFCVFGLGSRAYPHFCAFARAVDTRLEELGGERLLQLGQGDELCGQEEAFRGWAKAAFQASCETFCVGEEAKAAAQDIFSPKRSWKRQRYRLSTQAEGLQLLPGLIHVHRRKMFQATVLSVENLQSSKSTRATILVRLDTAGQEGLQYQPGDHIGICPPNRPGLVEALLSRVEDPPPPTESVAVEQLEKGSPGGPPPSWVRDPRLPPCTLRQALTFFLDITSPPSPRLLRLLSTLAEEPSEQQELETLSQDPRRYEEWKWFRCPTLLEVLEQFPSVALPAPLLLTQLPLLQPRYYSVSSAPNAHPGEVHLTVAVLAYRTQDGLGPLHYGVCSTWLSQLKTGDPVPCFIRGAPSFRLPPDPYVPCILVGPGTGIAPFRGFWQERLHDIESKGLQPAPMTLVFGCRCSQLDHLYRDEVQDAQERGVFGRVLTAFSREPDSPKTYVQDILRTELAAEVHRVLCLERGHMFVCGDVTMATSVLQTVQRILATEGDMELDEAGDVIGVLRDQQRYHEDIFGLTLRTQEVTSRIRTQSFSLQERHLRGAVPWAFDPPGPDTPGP
Method in brief: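 Purified recombinant bovine eNOS (E. coli-expressed) at 37 °C in 100 mM HEPES, 10% glycerol, pH 7.4, with 10 μM L-arginine and tetrahydrobiopterin, 100 μM NADPH, 0.83 mM CaCl2, ~320 units/mL calmodulin, and 3 μM human oxyhemoglobin. Methemoglobin formation read at 401 nm every 22 s for 5 min. Nine inhibitor concentrations (500 μM–50 nM), at least duplicate.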

[5] = Selectivity ratio of Ki for recombinant bovine endothelial NOS to Ki for recombinant rat neuronal NOS
[6] = Selectivity ratio of Ki for recombinant mouse macrophage inducible NOS to Ki for recombinant rat neuronal NOS
[7] = Selectivity ratio of Ki for recombinant human neuronal NOS to Ki for recombinant rat neuronal NOS
[8] = target: T3, Alpha-2C adrenergic receptor (Homo sapiens, UniProt P18825); assay: Binding affinity to human adrenergic alpha-2C receptor after 90 mins by radioligand displacement assay
T3 sequence (P18825 whole entry): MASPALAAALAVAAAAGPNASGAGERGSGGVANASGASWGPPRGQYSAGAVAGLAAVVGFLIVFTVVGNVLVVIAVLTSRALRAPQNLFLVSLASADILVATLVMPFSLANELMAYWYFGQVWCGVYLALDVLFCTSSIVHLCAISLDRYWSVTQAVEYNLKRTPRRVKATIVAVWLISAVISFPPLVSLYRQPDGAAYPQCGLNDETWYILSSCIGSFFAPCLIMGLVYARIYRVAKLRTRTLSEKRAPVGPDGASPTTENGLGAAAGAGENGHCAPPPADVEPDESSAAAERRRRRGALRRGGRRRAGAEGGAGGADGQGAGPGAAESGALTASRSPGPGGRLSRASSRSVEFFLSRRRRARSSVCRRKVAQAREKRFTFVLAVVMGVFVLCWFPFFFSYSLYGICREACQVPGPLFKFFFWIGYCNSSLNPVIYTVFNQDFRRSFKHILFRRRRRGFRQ

[9] = target: 5-hydroxytryptamine receptor 2A (Homo sapiens) (UniProt P28223); assay: Binding affinity to human 5-HT2A receptor at 10 uM after 90 mins by radioligand displacement assay relative to control
[10] = target: T4, 5-hydroxytryptamine receptor 1A (Homo sapiens) (UniProt P08908); details: 10 uM
T4 sequence (whole entry): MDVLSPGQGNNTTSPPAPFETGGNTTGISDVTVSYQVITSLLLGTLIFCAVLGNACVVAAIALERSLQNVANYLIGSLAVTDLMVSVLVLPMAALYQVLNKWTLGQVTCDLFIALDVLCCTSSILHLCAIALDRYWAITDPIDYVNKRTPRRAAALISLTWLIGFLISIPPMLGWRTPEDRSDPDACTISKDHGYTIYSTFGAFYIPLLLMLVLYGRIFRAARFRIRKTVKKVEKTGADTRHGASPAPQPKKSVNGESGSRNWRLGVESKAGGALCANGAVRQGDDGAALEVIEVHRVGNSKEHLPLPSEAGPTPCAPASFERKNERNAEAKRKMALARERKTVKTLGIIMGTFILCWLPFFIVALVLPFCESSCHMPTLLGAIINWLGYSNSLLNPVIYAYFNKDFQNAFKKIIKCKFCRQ

CYP3A4 = CYP3A4 (Homo sapiens, UniProt P08684); assay: Inhibition of human liver microsomal CYP3A4 using midazolam as substrate at 10 uM preincubated for 5 mins followed by NADPH addition measured after 5 mins by LC-MS/MS analysis; type: ADME; details: liver microsomes, probe midazolam
Chain of CYP3A4 (P08684 whole entry): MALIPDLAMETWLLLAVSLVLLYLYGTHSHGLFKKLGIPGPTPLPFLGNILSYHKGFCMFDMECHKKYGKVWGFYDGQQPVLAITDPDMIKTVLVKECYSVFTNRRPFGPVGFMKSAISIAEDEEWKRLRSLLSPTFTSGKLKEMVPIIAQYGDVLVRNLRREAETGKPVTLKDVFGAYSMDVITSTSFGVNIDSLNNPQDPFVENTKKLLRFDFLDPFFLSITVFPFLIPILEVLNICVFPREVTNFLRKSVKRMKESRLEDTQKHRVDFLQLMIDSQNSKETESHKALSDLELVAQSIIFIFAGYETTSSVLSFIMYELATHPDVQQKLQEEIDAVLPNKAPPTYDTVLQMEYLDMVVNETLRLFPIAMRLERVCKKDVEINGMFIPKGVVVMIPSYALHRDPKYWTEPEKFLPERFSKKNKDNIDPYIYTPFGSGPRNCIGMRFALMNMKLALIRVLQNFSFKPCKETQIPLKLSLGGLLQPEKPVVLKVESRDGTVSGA
Method in brief: (§1)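 Human liver microsomes in Kphos buffer, test compound at 10 μM (DMSO). Probe substrate added and preincubated 5 min at 37 °C, then started with NADPH. Incubation times: CYP3A4 (midazolam) 5 min, CYP2D6 (bufuralol) 10 min, CYP2C19 (S-mephenytoin) 20 min. Stopped with cold acetonitrile containing internal standard. Metabolites measured by LC-MS/MS; % inhibition from peak-area ratios relative to DMSO control.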

[11] = target: D(3) dopamine receptor (Homo sapiens) (UniProt P35462); details: 10 uM
Chain of D(3) dopamine receptor (Homo sapiens) (P35462 whole entry): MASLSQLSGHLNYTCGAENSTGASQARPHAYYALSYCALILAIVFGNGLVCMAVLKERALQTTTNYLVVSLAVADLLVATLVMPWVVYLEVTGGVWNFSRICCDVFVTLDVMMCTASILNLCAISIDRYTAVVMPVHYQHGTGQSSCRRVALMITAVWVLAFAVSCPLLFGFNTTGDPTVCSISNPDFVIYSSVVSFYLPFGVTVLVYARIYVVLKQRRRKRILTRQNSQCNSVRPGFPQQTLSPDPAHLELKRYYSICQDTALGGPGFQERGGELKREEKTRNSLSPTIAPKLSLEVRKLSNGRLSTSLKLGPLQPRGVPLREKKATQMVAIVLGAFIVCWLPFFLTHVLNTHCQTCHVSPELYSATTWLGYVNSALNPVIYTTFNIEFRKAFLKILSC

CYP2D6 = CYP2D6 (Homo sapiens, UniProt P10635); assay: Inhibition of human liver microsomal CYP2D6 using bufuralol as substrate at 10 uM preincubated for 5 mins followed by NADPH addition measured after 10 mins by LC-MS/MS analysis; type: ADME; details: liver microsomes, probe bufuralol; method in brief: as §1
Chain of CYP2D6 (P10635 whole entry): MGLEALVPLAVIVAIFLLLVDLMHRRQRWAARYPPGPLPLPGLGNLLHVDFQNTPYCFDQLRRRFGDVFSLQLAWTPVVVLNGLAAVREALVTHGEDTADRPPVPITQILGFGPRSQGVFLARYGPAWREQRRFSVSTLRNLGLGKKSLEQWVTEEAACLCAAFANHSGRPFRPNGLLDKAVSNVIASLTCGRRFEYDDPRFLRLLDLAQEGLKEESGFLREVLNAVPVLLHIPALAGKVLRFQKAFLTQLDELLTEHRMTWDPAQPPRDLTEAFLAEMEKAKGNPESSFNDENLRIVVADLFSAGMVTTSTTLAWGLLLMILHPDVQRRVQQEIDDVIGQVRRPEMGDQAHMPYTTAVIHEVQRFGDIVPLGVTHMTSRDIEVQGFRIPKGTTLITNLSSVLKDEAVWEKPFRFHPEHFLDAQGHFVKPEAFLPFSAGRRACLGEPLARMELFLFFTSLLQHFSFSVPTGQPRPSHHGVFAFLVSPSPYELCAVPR

Homo sapiens = species on record: Homo sapiens; assay: Binding affinity to human sigma-2 receptor at 10 uM after 90 mins by radioligand displacement assay relative to control
CYP2C19 = CYP2C19 (Homo sapiens, UniProt P33261); assay: Inhibition of human liver microsomal CYP2C19 using S-mephenytoin as substrate at 10 uM preincubated for 5 mins followed by NADPH addition measured after 20 mins by LC-MS/MS analysis; type: ADME; details: liver microsomes, probe S-mephenytoin; method in brief: as §1
Chain of CYP2C19 (P33261 whole entry): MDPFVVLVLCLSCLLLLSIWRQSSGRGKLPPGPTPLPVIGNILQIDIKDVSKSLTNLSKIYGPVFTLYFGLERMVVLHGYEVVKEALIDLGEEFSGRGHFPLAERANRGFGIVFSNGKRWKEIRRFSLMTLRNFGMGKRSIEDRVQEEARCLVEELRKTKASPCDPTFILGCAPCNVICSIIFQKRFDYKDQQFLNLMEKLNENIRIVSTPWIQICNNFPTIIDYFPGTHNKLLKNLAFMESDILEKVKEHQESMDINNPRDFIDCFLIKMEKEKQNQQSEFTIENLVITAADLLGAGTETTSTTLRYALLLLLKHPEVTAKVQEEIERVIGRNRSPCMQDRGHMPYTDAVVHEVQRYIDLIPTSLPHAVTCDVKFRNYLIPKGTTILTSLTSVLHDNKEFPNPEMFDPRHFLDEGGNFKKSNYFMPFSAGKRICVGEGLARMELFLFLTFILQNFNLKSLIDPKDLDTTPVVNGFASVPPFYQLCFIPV

[12] = target: T5, Sigma non-opioid intracellular receptor 1 (Homo sapiens, UniProt Q99720); assay: Binding affinity to human sigma-1 receptor after 90 mins by radioligand displacement assay
T5 sequence (Q99720 whole entry): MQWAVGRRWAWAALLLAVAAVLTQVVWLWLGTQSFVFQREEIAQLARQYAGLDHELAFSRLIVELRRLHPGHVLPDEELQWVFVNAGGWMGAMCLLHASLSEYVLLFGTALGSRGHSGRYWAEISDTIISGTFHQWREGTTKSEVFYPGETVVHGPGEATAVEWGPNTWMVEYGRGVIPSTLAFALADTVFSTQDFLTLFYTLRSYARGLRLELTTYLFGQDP

[13] = target: T5, Sigma non-opioid intracellular receptor 1; assay: Binding affinity to human sigma-1 receptor at 10 uM after 90 mins by radioligand displacement assay relative to control
[14] = Permeability across apical to basolateral side in human Caco2 cells assessed as drug recovery at 10 uM after 2 hrs by LC/MS/MS analysis; type: ADME, cell-based; details: caco-2, 2 h
Method in brief: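 Caco-2 monolayers grown 3 weeks, integrity checked by Lucifer yellow transport. Compound 10 μM for 2 h added apically; apical buffer HBSS/10 mM HEPES with glucose, pH 6.5, basolateral transport buffer pH 7.4. Receiver side sampled and quantified by LC/MS/MS; recovery reported.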

[15] = target: T6, Alpha-2C adrenergic receptor (Homo sapiens) (UniProt P18825); assay: Binding affinity to human adrenergic alpha-2C receptor at 10 uM after 90 mins by radioligand displacement assay relative to control
T6 sequence (whole entry): T3 sequence (P18825 whole entry)

## Cc1cn(-c2nccc(CCNCCCc3cccc(F)c3)n2)cn1
Nitric oxide synthase 1 [1]
  Ki: 81000 nM

## Fc1cccc(CCCNCCc2ccnc(-n3cncn3)n2)c1
Nitric oxide synthase 1 [1]
  Ki: 27000 nM

## c1c[nH]cn1 [IMIDAZOLE]
[2]
  IC50: 200000 nM

## Fc1cccc(C[C@H]2C[C@@H]2NCCc2ccnc(-n3ccnc3)n2)c1
[3]
  Ki: 3000 nM
Nitric oxide synthase 1 [4]
  Ki: 873 nM
Nitric oxide synthase 1 [1]
  Ki: 150 nM
Nitric oxide synthase 3
  Ki: 40000 nM

## Fc1cccc(CCCNCc2ccnc(-n3ccnc3)n2)c1
[5]
  Ratio Ki: 33
[6]
  Ratio Ki: 4

## Cc1cncn1-c1nccc(CCNCCCc2cccc(F)c2)n1
[3]
  Ki: 24000 nM
Nitric oxide synthase 1 [4]
  Ki: 303 nM
Nitric oxide synthase 1 [1]
  Ki: 60 nM
Nitric oxide synthase 3
  Ki: 15400 nM

## Fc1cccc(C[C@@H]2C[C@H]2NCCc2ccnc(-n3ccnc3)n2)c1
[3]
  Ki: 2140 nM
Nitric oxide synthase 1 [4]
  Ki: 137 nM
Nitric oxide synthase 1 [1]
  Ki: 18 nM
Nitric oxide synthase 3
  Ki: 10300 nM

## Cc1nccn1-c1nccc(CCNCCCc2cccc(F)c2)n1
Nitric oxide synthase 1 [1]
  Ki: 11500 nM

## Fc1cccc(C2CC2CNCCc2ccnc(-n3ccnc3)n2)c1 (stereo not given)
[5]
  Ratio Ki: 71
[7]
  Ratio Ki: 6.4
[6]
  Ratio Ki: 34

## c1ccc(-n2ccnc2)cc1
[2]
  IC50: 25000 nM

## Cl.Fc1cccc(CCCNCCc2ccnc(-n3ccnc3)n2)c1
[8]
  Ki: 200 nM
[9]
  inhibition: 88%
[10]
  inhibition: 83%
CYP3A4
  inhibition at 5 min, 10 µM: > 70%
[11]
  inhibition: 87%
CYP2D6
  inhibition at 10 min, 10 µM: > 70%
Homo sapiens
  inhibition: 88%
CYP2C19
  inhibition at 20 min, 10 µM: > 70%
[12]
  Ki: 200 nM
[13]
  inhibition: 94%
[14]
  Drug recovery: 73%
[15]
  inhibition: 95%

## Clc1cccc(CCCNCCc2ccnc(-n3ccnc3)n2)c1
[5]
  Ratio Ki: 253
[3]
  Ki: 910 nM
[7]
  Ratio Ki: 3.9
[6]
  Ratio Ki: 28

## Fc1cccc(CCNCCNc2ccnc(-n3ccnc3)n2)c1
[5]
  Ratio Ki: 109
[6]
  Ratio Ki: 17
